Source: ChEMBL document CHEMBL3877250, “Design, synthesis, and biological evaluation of (2E)-(2-oxo-1, 2-dihydro-3H-indol-3-ylidene)acetate derivatives as anti-proliferative agents through ROS-induced cell apoptosis” (Eur J Med Chem, 2016)

Key:
[1] = Cell cycle arrest in human HCT116 cells assessed as G1 phase accumulation at 2 uM after 48 hrs by Annexin V-FITC/propidium iodide staining based flow cytometry (reference value: 40.83%); assay type: functional; conditions: HCT-116
[2] = Cytotoxicity against human MDA-MB-231 cells assessed as growth inhibition at 20 uM after 72 hrs by CCK-8 assay; assay type: functional; conditions: MDA-MB-231, 72 h, read-out: GI
Outline: (§1)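 Cells kept in RPMI 1640 with 10% heat-inactivated fetal calf serum and 1% streptomycin/penicillin at 37 °C, 5% CO2. After compound exposure, CCK-8 was added and cells were incubated 4 h at 37 °C, then absorbance was read at 450 nm. Viability is relative to untreated cells (100%). IC50 comes from nonlinear regression, mean of three separate determinations. Single-concentration screen at 20 µM.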

HCT-116 [3] = assay: Induction of apoptosis in human HCT116 cells assessed as live cells at 1 uM after 48 hrs by Annexin V-FITC/propidium iodide staining based flow cytometry (reference value: 88.7%); assay type: functional
HCT-116 [4] = assay: Induction of apoptosis in human HCT116 cells assessed as live cells at 0.5 uM after 48 hrs by Annexin V-FITC/propidium iodide staining based flow cytometry (reference value: 88.7%); assay type: functional
HCT-116 [5] = assay: Induction of apoptosis in human HCT116 cells assessed as necrotic cells at 4 uM after 48 hrs by Annexin V-FITC/propidium iodide staining based flow cytometry (reference value: 0.8%); assay type: functional
[6] = Antitumor activity against human HepG2 cells assessed as growth inhibition at 20 uM after 72 hrs by CCK-8 assay; assay type: functional; conditions: HepG2, 72 h, read-out: GI; outline: as §1
HCT-116 [7] = assay: Induction of apoptosis in human HCT116 cells assessed as live cells at 0.1 uM after 48 hrs by Annexin V-FITC/propidium iodide staining based flow cytometry (reference value: 88.7%); assay type: functional
[8] = Cytotoxicity against human HL60 cells assessed as growth inhibition at 20 uM after 72 hrs by CCK-8 assay; assay type: functional; conditions: HL-60, 72 h, read-out: GI; outline: as §1
[9] = Cell cycle arrest in human HCT116 cells assessed as S phase accumulation at 3 uM after 48 hrs by Annexin V-FITC/propidium iodide staining based flow cytometry (reference value: 28.43%); assay type: functional; conditions: HCT-116
[10] = Cell cycle arrest in human HCT116 cells assessed as G1 phase accumulation at 0.1 uM after 48 hrs by Annexin V-FITC/propidium iodide staining based flow cytometry (reference value: 40.83%); assay type: functional; conditions: HCT-116
[11] = Cytotoxicity against human SK-BR-3 cells assessed as growth inhibition at 20 uM after 72 hrs by CCK-8 assay; assay type: functional; conditions: SK-BR-3, 72 h, read-out: GI; outline: as §1
HCT-116 [12] = assay: Induction of apoptosis in human HCT116 cells assessed as late apoptotic cells at 8 uM after 48 hrs by Annexin V-FITC/propidium iodide staining based flow cytometry (reference value: 6.7%); assay type: functional
[13] = Cell cycle arrest in human HCT116 cells assessed as sub-G1 phase accumulation at 3 uM after 48 hrs by Annexin V-FITC/propidium iodide staining based flow cytometry (reference value: 4.36%); assay type: functional; conditions: HCT-116
[14] = Cytotoxicity against human HCT116 cells after 72 hrs by CCK-8 assay; assay type: functional, cell-based; conditions: HCT-116, 72 h; outline: as §1
[15] = Cell cycle arrest in human HCT116 cells assessed as G2/M phase accumulation at 0.1 uM after 48 hrs by Annexin V-FITC/propidium iodide staining based flow cytometry (reference value: 25.3%); assay type: functional; conditions: HCT-116
[16] = Cytotoxicity against human SK-BR-3 cells after 72 hrs by CCK-8 assay; assay type: functional, cell-based; conditions: SK-BR-3, 72 h; outline: as §1
HCT-116 [17] = assay: Induction of apoptosis in human HCT116 cells assessed as early apoptotic cells at 1 uM after 48 hrs by Annexin V-FITC/propidium iodide staining based flow cytometry (reference value: 3.8%); assay type: functional
Outline: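 HCT116 seeded at 2×10^5 cells/well, cultured 6 h, then treated 48 h at 0.1, 0.5, 1, 4, 8 or 16 µM; DMSO (0.1%) served as vehicle. Cells washed twice in cold PBS, resuspended in binding buffer with FITC Annexin V and PI for 15 min at RT in the dark, diluted, and run on flow cytometry within 1 h.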

HCT-116 [18] = assay: Induction of apoptosis in human HCT116 cells assessed as live cells at 8 uM after 48 hrs by Annexin V-FITC/propidium iodide staining based flow cytometry (reference value: 88.7%); assay type: functional
[19] = Cytotoxicity against human HL60 cells after 72 hrs by CCK-8 assay; assay type: functional, cell-based; conditions: HL-60, 72 h; outline: as §1
HCT-116 [20] = assay: Induction of apoptosis in human HCT116 cells assessed as increase in intracellular reactive oxygen species at 0.17 to 8 uM by DCFH-DA probe-based flow cytometry; assay type: functional, cell-based; conditions: TDE = time-dependent effect
Outline: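 For the dose series, HCT116 cells were seeded at 5 × 10⁴ cells/well, grown 24 h, then exposed 3 h to DMSO or graded compound levels, with a Rosup positive group. Cells were washed with PBS and serum-free medium, loaded with DCFH-DA (1 μmol/L) in serum-free medium at 37 °C for 20 min, and ROS fluorescence was read by flow cytometry.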

[21] = Cytotoxicity against human L02 cells after 72 hrs by CCK-8 assay; assay type: toxicity, cell-based; outline: as §1
HCT-116 [22] = assay: Induction of apoptosis in human HCT116 cells assessed as late apoptotic cells at 0.5 uM after 48 hrs by Annexin V-FITC/propidium iodide staining based flow cytometry (reference value: 6.7%); assay type: functional
[23] = Cytotoxicity against human HCT116 cells assessed as growth inhibition at 20 uM after 72 hrs by CCK-8 assay; assay type: functional; conditions: HCT-116, 72 h, read-out: GI; outline: as §1
[24] = Cell cycle arrest in human HCT116 cells assessed as sub-G1 phase accumulation at 4 uM after 48 hrs by Annexin V-FITC/propidium iodide staining based flow cytometry (reference value: 4.36%); assay type: functional; conditions: HCT-116
HCT-116 [25] = assay: Induction of apoptosis in human HCT116 cells assessed as late apoptotic cells at 0.1 uM after 48 hrs by Annexin V-FITC/propidium iodide staining based flow cytometry (reference value: 6.7%); assay type: functional
[26] = Cell cycle arrest in human HCT116 cells assessed as sub-G1 phase accumulation at 0.1 uM after 48 hrs by Annexin V-FITC/propidium iodide staining based flow cytometry (reference value: 4.36%); assay type: functional; conditions: HCT-116
[27] = Cell cycle arrest in human HCT116 cells assessed as G2/M phase accumulation at 2 uM after 48 hrs by Annexin V-FITC/propidium iodide staining based flow cytometry (reference value: 25.3%); assay type: functional; conditions: HCT-116
[28] = Cell cycle arrest in human HCT116 cells assessed as G1 phase accumulation at 4 uM after 48 hrs by Annexin V-FITC/propidium iodide staining based flow cytometry (reference value: 40.83%); assay type: functional; conditions: HCT-116
HCT-116 [29] = assay: Induction of apoptosis in human HCT116 cells assessed as necrotic cells at 8 uM after 48 hrs by Annexin V-FITC/propidium iodide staining based flow cytometry (reference value: 0.8%); assay type: functional
[30] = Cytotoxicity against human Saos2 cells after 72 hrs by CCK-8 assay; assay type: functional, cell-based; conditions: SAOS-2, 72 h; outline: as §1
HCT-116 [31] = assay: Induction of apoptosis in human HCT116 cells assessed as necrotic cells at 0.1 uM after 48 hrs by Annexin V-FITC/propidium iodide staining based flow cytometry (reference value: 0.8%); assay type: functional

`CC(C)(C)OC(=O)/C=C1/C(=O)Nc2ccccc21` gave an Activity [1] of 40.9%, an inhibition of growth at 20 µM [2] of 87.6% and an Activity (HCT-116 [3]) of 87.9%. For the same molecule, the Activity (HCT-116 [4]) was 89%, the Activity (HCT-116 [5]) was 0.7% and the inhibition of growth at 20 µM [6] was 86.1%. The Activity (HCT-116 [7]) was 90.8%, the inhibition of growth at 20 µM [8] was 94.5% and the Activity [9] was 30.1%. For the same molecule, the Activity [10] was 40.8%, the inhibition of growth at 20 µM [11] was 87.3% and the Activity (HCT-116 [12]) was 13.6%. It also gave an Activity [13] of 5.11%, an IC50 [14] of 2.64 µM and an Activity [15] of 20.6%. For the same molecule, the IC50 [16] was 3.42 µM, the Activity (HCT-116 [17]) was 2.6% and the Activity (HCT-116 [18]) was 78.4%. The IC50 [19] was 2.45 µM, the Activity (HCT-116 [20]) was “Tde” and the IC50 at 72 h [21] was 2.45 µM. It also gave an Activity (HCT-116 [22]) of 7.5%, an inhibition of growth at 20 µM [23] of 89.5% and an Activity [24] of 35.7%. For the same molecule, the Activity (HCT-116 [25]) was 6.2%, the Activity [26] was 1.27% and the Activity [27] was 29.3%. It also gave an Activity [28] of 26.2%, an Activity (HCT-116 [29]) of 0.8% and an IC50 [30] of 6.11 µM. For the same molecule, the Activity (HCT-116 [31]) was 0.6%.
